A short description of data set [1]: Cytotoxicity against human HepG2.2.15 cells after 9 days by MTT assay. As to conditions: read-out: TC50. Format: cell-based, HepG2 2.2.15. The gist of the method:
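HepG2.2.15 cells were treated as in the antiviral assay (RPMI 1640, 2% FBS, daily renewal), with untreated controls on each plate. Viability after 9 days of treatment was read from neutral red uptake as absorbance at 510 nm relative to untreated cells. TC50 is the 50% cytotoxic concentration.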
A general note: Tetrazolium assays rely on reduction of a dye to a coloured formazan, in cell work by metabolically active cells.

Data set [2] can be described thus: Selectivity index, ratio of TC50 for human HepG2.2.15 cells to IC50 for HBV DNA replication. The gist of the method: (§1)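 SI = TC50/IC50. TC50 is the 50% cytotoxic concentration in HepG2.2.15 cells by neutral red uptake after 9 days. IC50 comes from the 8-day HepG2.2.15 treatment in RPMI 1640 with 2% FBS, read by Southern blot for DNA or by enzyme immunoassay for secreted HBeAg or HBsAg.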

The nature of data set [3]: Selectivity index, ratio of TC50 for human HepG2.2.15 cells to IC50 for HBV surface antigen production. The gist of the method: as §1
Data set [4] in a line: Selectivity index, ratio of TC50 for human HepG2.2.15 cells to IC50 for HBV e-antigen production. An outline of the steps:
as §1

Data set [5] deals with Hepatitis B virus. The experiment in a line: Antiviral activity against HBV assessed as inhibition of viral DNA replication by Southern blot. The class given is functional, organism-based. An outline of the steps: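 Confluent HepG2.2.15 cultures were dosed across a range of concentrations in RPMI 1640 with 2% FBS. Medium and compound were renewed daily for 8 days. Intracellular HBV DNA was quantified by Southern blot hybridization and IC50 was taken as the 50% inhibitory concentration.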

Data set [6] relates to Hepatitis B virus. The experiment in a line: Antiviral activity against HBV assessed as inhibition of viral surface-antigen production by enzyme immunoassay. Format: functional, organism-based. The gist of the method:
(§2)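 Confluent HepG2.2.15 cells were treated with varied doses in RPMI 1640 plus 2% FBS, with fresh medium and drug each day for 8 days. Secreted HBeAg or HBsAg in the supernatant was measured by semiquantitative enzyme immunoassay, giving a 50% inhibitory concentration (IC50).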

Data set [7] has as its system Hepatitis B virus. Briefly: Antiviral activity against HBV assessed as inhibition of viral e-antigen production by enzyme immunoassay. Format: functional, organism-based. An outline of the steps: as §2
The test system of data set [8] is Hepatitis B virus. The experiment in a line: Antiviral activity against HBV assessed as inhibition of viral surface-antigen production at <60 uM by enzyme immunoassay. Format: functional, organism-based.

As a reminder, the IC50 is the midpoint of a concentration-inhibition curve.

Active and inactive are the calls of the source. The rule behind the calls is not given here.

Regarding `CCOC(=O)c1cc2c(CN3CCCC3)c(O)c(OC)cc2nc1C[S+]([O-])c1ccc(F)cc1` (configuration not stated), the CC50 at 216 h in data set [1] was found to be 166 µM. Moreover, the figures for the Ratio in data set [2], in data set [3] and in data set [4] were 15.5, 6.6 and 7.9, respectively. Also, the IC50 in data set [5] worked out at 10.7 µM; in data set [6] it was 25.1 µM; in data set [7], 21.1 µM.

Take `CCOC(=O)c1cc2c(CN3CCCC3)c(O)c(OC)cc2nc1CSc1ccc(F)cc1`: in data set [1], the CC50 at 216 h came to 47.3 µM. Moreover, the Ratio in data set [2] is on record as 4.6; in data set [3], 5.6; in data set [4], 5.1. The results for the IC50 in data set [5], in data set [6] and in data set [7] were 10.2 µM, 8.5 µM and 9.3 µM, respectively.

On to `CCOC(=O)c1cc2c(Cn3ccnc3)c(O)c(OC)cc2nc1CSc1ccc(OC)c(OC)c1`, for which the CC50 at 216 h in data set [1] was determined as 189 µM.

For the molecule `CCOC(=O)c1cc2c(Cn3ccnc3)c(O)c(OC)cc2nc1CSc1cccc(OC)c1`, the CC50 at 216 h in data set [1] was determined as 186 µM. The Ratio in data set [4] is 2.9. Besides, the IC50 in data set [7] is 65.1 µM.

As to `CCOC(=O)c1cc2c(Cn3ccnc3)c(O)c(OC)cc2nc1CSc1ccc(F)cc1`, the CC50 at 216 h in data set [1] amounted to 202 µM. Moreover, the Ratio is reported as 6.2 in data set [2] and 6 in data set [3]. In addition, the values for the IC50 in data set [5] and in data set [6] were 41.7 µM and 42.8 µM, respectively.

On to `CCOC(=O)c1cc2c(CN(C)C)c(O)c(OC)cc2nc1CSc1ccccc1OC`, for which, in data set [1], the CC50 at 216 h came out at 58.5 µM. Also, in data set [4], the Ratio is recorded as 2.9. In addition, in data set [7], the IC50 worked out at 20.5 µM.

Turning to `CCOC(=O)c1cc2c(CN3CCCC3)c(O)c(OC)cc2nc1C[S+]([O-])c1ccc(F)c(F)c1` (configuration not stated), the CC50 at 216 h in data set [1] was determined as 16.5 µM. Moreover, in data set [2], the Ratio was determined as 3.1. Moreover, in data set [5], the IC50 came to 5.3 µM.

For `CCOC(=O)c1cc2c(CN3CCCCC3)c(O)c(OC)cc2nc1CSc1ccc(F)c(F)c1`, the CC50 at 216 h in data set [1] worked out at 135 µM. The Ratio in data set [2] is 5.6. The IC50 in data set [5] turned out to be 24.1 µM.

Regarding `CCOC(=O)c1cc2c(CN3CCOCC3)c(O)c(OC)cc2nc1CSc1ccc(F)c(F)c1`, the CC50 at 216 h in data set [1] came to 79.7 µM. For the same molecule, the Ratio is recorded as 13.7 in data set [3] and 7.3 in data set [4]. In addition, the IC50 came to 5.8 µM in data set [6] and 10.9 µM in data set [7].

With `Nc1ccn([C@@H]2CS[C@H](CO)O2)c(=O)n1` [LAMIVUDINE], the CC50 at 216 h in data set [1] came to 2210 µM. Further, the Ratio in data set [2] came to 7.1. Moreover, the IC50 in data set [5] is 311 µM.

Take `CCOC(=O)c1cc2c(Cn3ccnc3)c(O)c(OC)cc2nc1C[S+]([O-])c1ccc(F)c(F)c1` (configuration not stated): the CC50 at 216 h in data set [1] stood at 90.8 µM. Besides, in data set [2], the Ratio is reported as 7.3. In data set [5], the IC50 came out at 12.5 µM.

For the molecule `CCOC(=O)c1cc2c(CN3CCN(C)CC3)c(O)c(OC)cc2nc1CSc1ccc(F)c(F)c1`, the CC50 at 216 h in data set [1] amounted to 55.3 µM. Further, the Ratio in data set [3] amounted to 4.9. The IC50 in data set [6] amounted to 11.2 µM.

Turning to `CCOC(=O)c1cc2c(CN(C)C)c(O)c(OC)cc2nc1CSc1ccc(F)cc1`, the CC50 at 216 h in data set [1] was found to be 120 µM. The Ratio in data set [2] amounted to 3.7; in data set [3] it was 6.9. Moreover, the IC50 in data set [5] is 32.8 µM; in data set [6] it was 17.4 µM.

Turning to `CCOC(=O)c1cc2c(CN3CCCC3)c(O)c(OC)cc2nc1CSc1ccccn1`, the CC50 at 216 h in data set [1] worked out at 17.5 µM.

As to `CCOC(=O)c1cc2c(CN(C)C)c(O)c(OC)cc2nc1C[S+]([O-])c1ccc(F)cc1` (configuration not stated), the CC50 at 216 h in data set [1] was 90.4 µM. Further, the figures for the Ratio in data set [2] and in data set [3] were 4.1 and 2.5, respectively. For the same molecule, the figures for the IC50 in data set [5] and in data set [6] were 21.9 µM and 36.5 µM, respectively.

On to `CCOC(=O)c1cc2c(CN3CCCCC3)c(O)c(OC)cc2nc1CSc1ccccc1`, for which the CC50 at 216 h in data set [1] was 60.7 µM. Further, the Ratio in data set [2] came to 1.3. Also, the IC50 in data set [5] came to 45.2 µM. In addition, the outcome in data set [8] was inactive.

On to `CCOC(=O)c1cc2c(Cn3ccnc3)c(O)c(OC)cc2nc1C[S+]([O-])c1ccc(F)cc1` (configuration not stated), for which, in data set [1], the CC50 at 216 h amounted to 160 µM. Also, the Ratio amounted to 34.1 in data set [2], 6.1 in data set [3] and 1.6 in data set [4]. Moreover, the results for the IC50 in data set [5], in data set [6] and in data set [7] were 4.7 µM, 26.2 µM and 98.1 µM, respectively.

For the molecule `CCOC(=O)c1cc2c(Cn3ccnc3)c(O)c(OC)cc2nc1CSc1ccc(F)c(F)c1`, the CC50 at 216 h in data set [1] was 133 µM. The Ratio in data set [2] came out at 14.1; in data set [4], 8.1. Also, the values for the IC50 in data set [5] and in data set [7] were 9.4 µM and 16.4 µM, respectively.

Turning to `CCOC(=O)c1cc2c(CN3CCCC3)c(O)c(OC)cc2nc1C[S+]([O-])c1ccccn1` (configuration not stated), in data set [1], the CC50 at 216 h amounted to 9.4 µM.

In the case of `CCOC(=O)c1cc2c(Cn3ccnc3C)c(O)c(OC)cc2nc1CSc1ccc(F)cc1`, the CC50 at 216 h in data set [1] amounted to 78.5 µM. Moreover, the values for the Ratio in data set [2] and in data set [4] were 2.6 and 4.8, respectively. For the same molecule, the IC50 came out at 30.6 µM in data set [5] and 16.2 µM in data set [7].

Regarding `CCOC(=O)c1cc2c(Cn3ccnc3)c(O)c(OC)cc2nc1C[S+]([O-])c1cccc(OC)c1` (configuration not stated), in data set [1], the CC50 at 216 h is 194 µM. Besides, the Ratio in data set [3] is 5.9. In data set [6], the IC50 was 33.1 µM.

Source of the values: ChEMBL document CHEMBL1157455, “Synthesis and anti-hepatitis B virus evaluation of novel ethyl 6-hydroxyquinoline-3-carboxylates in vitro” (Bioorg Med Chem, 2008).
